Results from ChEMBL document CHEMBL4706708, “Improving the solubility of anti-proliferative thieno[2,3-b]quinoline-2-carboxamides” (Bioorg Med Chem, 2021).
Values after ≈ are worked out from the molar mass of the structure shown.

Tested on: HCT-116
Test: Antiproliferative activity against human HCT-116 cells assessed as cell growth at 1 uM measured after 3 days by [3H]-thymidine incorporation assay relative to control
Assay type: functional
Details: HCT-116, 72 h, time 3 day, read-out: Activity
In short: (§1)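 HCT116 and MDA-MB-231 cells from ATCC, seeded at 3000 cells/well, exposed to inhibitor for three days; 0.04 µCi 3H-thymidine added per well 5 h before harvest onto glass fibre filters, incorporation counted by scintillation and expressed relative to untreated controls. Triplicate wells, at least two independent experiments. Single-point screen at 1 µM; IC50 determined from varying concentrations.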

| Compound | growth at 1 µM |
| --- | --- |
| Nc1c(C(=O)Nc2cccc3cccnc23)sc2nc3c(cc12)CN(Cc1ccccc1)CC3 | 98.2% |
| Cc1c(F)cccc1NC(=O)c1sc2nc3c(cc2c1N)CN(Cc1ccccc1)CC3 | 98.1% |
| COc1cccc(NC(=O)c2sc3nc(C)c(C(C)=O)cc3c2N)c1 | 96.5% |
| Cc1nc2sc(C(=O)Nc3ccncc3)c(N)c2cc1C(C)O (centres undefined) | 111% |
| Cc1ccccc1NC(=O)c1sc2nc3c(cc2c1N)COCC3 | 101% |
| Cc1nc2sc(C(=O)Nc3cccc4ncccc34)c(N)c2cc1C(C)O (centres undefined) | 92% |
| Cc1nc2sc(C(=O)Nc3ccnc4ccccc34)c(N)c2cc1C(C)O (centres undefined) | 93.6% |
| CN1CCc2nc3sc(C(=O)Nc4cccc5ccccc45)c(N)c3cc2C1 | 93.5% |
| CC(=O)c1cc2c(N)c(C(=O)Nc3ccccn3)sc2nc1C | 91.7% |
| Nc1c(C(=O)Nc2ccccc2)sc2nc3c(cc12)COCC3 | 91.5% |
| Cc1nc2sc(C(=O)Nc3cccc4cccnc34)c(N)c2cc1C(C)O (centres undefined) | 110% |
| Cc1nc2sc(C(=O)Nc3cccc4c3OCCO4)c(N)c2cc1C(C)O (centres undefined) | 58.4% |
| CC(=O)c1cc2c(N)c(C(=O)Nc3cccc(F)c3C)sc2nc1C | 103% |
| Cc1nc2sc(C(=O)Nc3ccccn3)c(N)c2cc1C(C)O (centres undefined) | 96.5% |
| COc1ccc(NC(=O)c2sc3nc(C)c(C(C)O)cc3c2N)cc1 (centres undefined) | 97.5% |

Tested on: MDA-MB-231
Test: Antiproliferative activity against human MDA-MB-231 cells assessed as cell growth at 1 uM measured after 3 days by [3H]-thymidine incorporation assay relative to control
Assay type: functional
Details: MDA-MB-231, 72 h, time 3 day, read-out: Activity
In short: as §1

| Compound | growth at 1 µM |
| --- | --- |
| Nc1c(C(=O)Nc2cccc3cccnc23)sc2nc3c(cc12)CN(Cc1ccccc1)CC3 | 104% |
| Cc1c(F)cccc1NC(=O)c1sc2nc3c(cc2c1N)CN(Cc1ccccc1)CC3 | 97.3% |
| COc1cccc(NC(=O)c2sc3nc(C)c(C(C)=O)cc3c2N)c1 | 96% |
| Cc1nc2sc(C(=O)Nc3ccncc3)c(N)c2cc1C(C)O (centres undefined) | 113% |
| Cc1ccccc1NC(=O)c1sc2nc3c(cc2c1N)COCC3 | 103% |
| Cc1nc2sc(C(=O)Nc3cccc4ncccc34)c(N)c2cc1C(C)O (centres undefined) | 112% |
| Cc1nc2sc(C(=O)Nc3ccnc4ccccc34)c(N)c2cc1C(C)O (centres undefined) | 107% |
| CN1CCc2nc3sc(C(=O)Nc4cccc5ccccc45)c(N)c3cc2C1 | 89% |
| CC(=O)c1cc2c(N)c(C(=O)Nc3ccccn3)sc2nc1C | 92.9% |
| Nc1c(C(=O)Nc2ccccc2)sc2nc3c(cc12)COCC3 | 98.9% |
| Cc1nc2sc(C(=O)Nc3cccc4cccnc34)c(N)c2cc1C(C)O (centres undefined) | 102% |
| Cc1nc2sc(C(=O)Nc3cccc4c3OCCO4)c(N)c2cc1C(C)O (centres undefined) | 62.3% |
| CC(=O)c1cc2c(N)c(C(=O)Nc3cccc(F)c3C)sc2nc1C | 114% |
| Cc1nc2sc(C(=O)Nc3ccccn3)c(N)c2cc1C(C)O (centres undefined) | 93.8% |
| COc1ccc(NC(=O)c2sc3nc(C)c(C(C)O)cc3c2N)cc1 (centres undefined) | 114% |

Tested on: not listed separately
Test: Thermodynamic solubility of compound in water measured after 15 mins RP-HPLC analysis
Assay type: physicochemical
Details: read-out: Therm_solubility

| Compound | solubility thermodynamic at 0.25 h |
| --- | --- |
| Nc1c(C(=O)Nc2cccc3cccnc23)sc2nc3c(cc12)CN(Cc1ccccc1)CC3 | 1.17 µg/mL (≈ 2.51 µM) |
| Cc1c(F)cccc1NC(=O)c1sc2nc3c(cc2c1N)CN(Cc1ccccc1)CC3 | 0.84 µg/mL (≈ 1.88 µM) |
| COc1cccc(NC(=O)c2sc3nc(C)c(C(C)=O)cc3c2N)c1 | 1.1 µg/mL (≈ 3.09 µM) |
| Cc1nc2sc(C(=O)Nc3ccncc3)c(N)c2cc1C(C)O (centres undefined) | 2.85 µg/mL (≈ 8.68 µM) |
| Cc1ccccc1NC(=O)c1sc2nc3c(cc2c1N)COCC3 | 7.52 µg/mL (≈ 22.2 µM) |
| Cc1nc2sc(C(=O)Nc3cccc4ncccc34)c(N)c2cc1C(C)O (centres undefined) | 0.89 µg/mL (≈ 2.35 µM) |
| Cc1nc2sc(C(=O)Nc3ccnc4ccccc34)c(N)c2cc1C(C)O (centres undefined) | 18.5 µg/mL (≈ 49 µM) |
| CN1CCc2nc3sc(C(=O)Nc4cccc5ccccc45)c(N)c3cc2C1 | 2.17 µg/mL (≈ 5.59 µM) |
| CC(=O)c1cc2c(N)c(C(=O)Nc3ccccn3)sc2nc1C | 0.45 µg/mL (≈ 1.38 µM) |
| Nc1c(C(=O)Nc2ccccc2)sc2nc3c(cc12)COCC3 | 1.03 µg/mL (≈ 3.17 µM) |
| Cc1nc2sc(C(=O)Nc3cccc4c3OCCO4)c(N)c2cc1C(C)O (centres undefined) | 3.06 µg/mL (≈ 7.94 µM) |
| CC(=O)c1cc2c(N)c(C(=O)Nc3cccc(F)c3C)sc2nc1C | 0.35 µg/mL (≈ 0.979 µM) |
| Cc1nc2sc(C(=O)Nc3ccccn3)c(N)c2cc1C(C)O (centres undefined) | 5.43 µg/mL (≈ 16.5 µM) |
| COc1ccc(NC(=O)c2sc3nc(C)c(C(C)O)cc3c2N)cc1 (centres undefined) | 1.79 µg/mL (≈ 5.01 µM) |
